Results from ChEMBL document CHEMBL1142421, “Synthesis and inhibitory activity of oligosaccharide thiazolines as a class of mechanism-based inhibitors for endo-beta-N-acetylglucosaminidases” (Bioorg Med Chem, 2008).
The source made the active and inactive calls. The rule behind the calls is not given here.

What was measured:
[1] = biological target: T1, Endo-beta-N-acetylglucosaminidase (Arthrobacter protophormiae, UniProt Q9ZB22); experiment: Inhibition of Arthrobacter protophormiae endo-beta-N-acetylglucosaminidase after 5 mins by HPAEC-PED method; parameters: species or system Glutamicibacter protophormiae
T1 sequence (Q9ZB22 whole entry): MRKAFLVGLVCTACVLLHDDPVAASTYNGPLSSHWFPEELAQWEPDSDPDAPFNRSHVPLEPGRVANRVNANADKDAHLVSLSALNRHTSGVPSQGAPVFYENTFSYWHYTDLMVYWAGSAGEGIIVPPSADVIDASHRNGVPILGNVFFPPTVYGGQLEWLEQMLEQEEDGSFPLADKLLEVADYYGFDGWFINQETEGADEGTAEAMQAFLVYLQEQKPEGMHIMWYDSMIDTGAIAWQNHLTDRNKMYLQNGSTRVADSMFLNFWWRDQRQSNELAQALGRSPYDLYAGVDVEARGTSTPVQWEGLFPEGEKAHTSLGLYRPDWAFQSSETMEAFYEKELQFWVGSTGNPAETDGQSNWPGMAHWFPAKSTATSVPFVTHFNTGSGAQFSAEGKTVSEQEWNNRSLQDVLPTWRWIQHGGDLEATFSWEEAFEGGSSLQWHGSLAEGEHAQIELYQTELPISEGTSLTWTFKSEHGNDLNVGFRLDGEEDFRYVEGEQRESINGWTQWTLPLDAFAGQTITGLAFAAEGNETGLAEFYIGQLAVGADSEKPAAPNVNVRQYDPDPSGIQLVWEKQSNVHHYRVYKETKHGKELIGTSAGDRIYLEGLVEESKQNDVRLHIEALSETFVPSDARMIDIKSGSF
Method in brief: (§1)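 Man9GlcNAc2Asn (500 μM) as substrate in 50 mM phosphate buffer pH 6.5. Limited enzyme is incubated with or without serial dilutions of thiazoline at 30°C for 5 min. Reaction stopped by heating at 100°C for 3 min. Man9GlcNAc hydrolysis product quantified by HPAEC-PED.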

[2] = biological target: T2, Cytosolic endo-beta-N-acetylglucosaminidase (Homo sapiens, UniProt Q8NFI3); experiment: Inhibition of human endo-beta-N-acetylglucosaminidase expressed in Hek293 cells after 3 mins; format: cell-based
T2 sequence (Q8NFI3 whole entry): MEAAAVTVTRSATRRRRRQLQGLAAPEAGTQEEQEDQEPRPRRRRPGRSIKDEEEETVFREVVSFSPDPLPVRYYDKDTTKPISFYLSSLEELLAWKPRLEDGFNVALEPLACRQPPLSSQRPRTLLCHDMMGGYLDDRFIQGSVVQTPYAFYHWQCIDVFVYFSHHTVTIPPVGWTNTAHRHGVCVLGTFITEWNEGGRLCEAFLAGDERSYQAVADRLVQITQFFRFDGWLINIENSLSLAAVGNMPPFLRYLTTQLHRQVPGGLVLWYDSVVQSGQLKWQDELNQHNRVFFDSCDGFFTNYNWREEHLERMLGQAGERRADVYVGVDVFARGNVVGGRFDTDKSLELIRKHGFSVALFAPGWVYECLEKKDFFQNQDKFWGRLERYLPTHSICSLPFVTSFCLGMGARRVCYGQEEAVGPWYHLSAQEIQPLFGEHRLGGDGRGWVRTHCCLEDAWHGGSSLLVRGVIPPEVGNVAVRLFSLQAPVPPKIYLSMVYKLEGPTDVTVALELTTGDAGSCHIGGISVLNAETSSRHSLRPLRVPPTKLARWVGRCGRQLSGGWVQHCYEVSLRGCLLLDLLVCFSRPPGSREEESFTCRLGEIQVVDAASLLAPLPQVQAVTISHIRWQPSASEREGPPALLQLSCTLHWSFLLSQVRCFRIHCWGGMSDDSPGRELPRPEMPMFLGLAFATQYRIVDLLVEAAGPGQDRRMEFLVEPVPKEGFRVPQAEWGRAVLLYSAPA
Method in brief: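 Enzyme source: HEK293 cells transfected with pcDNA-hENGase, extracted 48 h later in Hepes-KOH pH 7.0 with protease inhibitors. The 100,000 × g soluble fraction was assayed in 40 mM Mes-NaOH pH 6.1 with 1 μM Man9GlcNAc2-PA and inhibitor from 10 mM to 0.1 μM, 3 min at 37°C. Reaction stopped by boiling; product quantified by C18 HPLC.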

Flavobacterium sp. [3] = experiment: Inhibition of Flavobacterium sp. endo-beta-N-acetylglucosaminidase at 1uM after 5 mins by HPAEC-PED method
Method in brief: (§2)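 Endo-Fsp assay uses Man5GlcNAc2Asn as substrate in 50 mM phosphate buffer pH 6.5. Limited enzyme is incubated with or without thiazoline at 30°C for 5 min, then heated at 100°C for 3 min to stop. Hydrolytic product quantified by HPAEC-PED.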

[4] = Inhibition of Mucor hiemalis endo-beta-N-acetylglucosaminidase after 5 mins by HPAEC-PED method; method in brief: as §1
Flavobacterium sp. [5] = experiment: Inhibition of Flavobacterium sp. endo-beta-N-acetylglucosaminidase at 100 uM after 5 mins by HPAEC-PED method; method in brief: as §2
Mucor hiemalis = experiment: Inhibition of Mucor hiemalis endo-beta-N-acetylglucosaminidase upto 500 uM after 5 mins by HPAEC-PED method; method in brief: as §1
[6] = biological target: T3, Endo-beta-N-acetylglucosaminidase (Arthrobacter protophormiae) (UniProt Q9ZB22); experiment: Inhibition of Arthrobacter protophormiae endo-beta-N-acetylglucosaminidase upto 500 uM after 5 mins by HPAEC-PED method; conditions: Glutamicibacter protophormiae; method in brief: as §1
T3 sequence (whole entry): T1 sequence (Q9ZB22 whole entry)

Row | Structure (SMILES) | IC50 [1] | IC50 [2] | inhibition (Flavobacterium sp. [3]) | IC50 [4] | Activity (Flavobacterium sp. [5]) | Activity (Mucor hiemalis) | Activity [6]
1 | CC1=N[C@@H]2[C@@H](O)[C@H](O[C@@H]3O[C@H](CO[C@H]4O[C@H](CO[C@H]5O[C@H](CO[C@H]6O[C@H](CO)[C@@H](O)[C@H](O)[C@@H]6O)[C@@H](O)[C@H](O)[C@@H]5O)[C@@H](O)[C@H](O[C@@H]5O[C@H](CO)[C@@H](O)[C@H](O[C@@H]6O[C@H](CO)[C@@H](O)[C@H](O)[C@@H]6O)[C@@H]5O)[C@@H]4O)[C@@H](O)[C@H](O[C@@H]4O[C@H](CO)[C@@H](O)[C@H](O)[C@@H]4O[C@@H]4O[C@H](CO)[C@@H](O)[C@H](O)[C@@H]4O[C@@H]4O[C@H](CO)[C@@H](O)[C@H](O)[C@@H]4O)[C@@H]3O)[C@@H](CO)O[C@H]2S1 | 0.22 µM | 0.42 µM | 75% | 6 µM | – | – | –
2 | CC1=N[C@@H]2[C@@H](O)[C@H](O[C@@H]3O[C@H](CO[C@H]4O[C@H](CO)[C@@H](O)[C@H](O)[C@@H]4O)[C@@H](O)[C@H](O[C@@H]4O[C@H](CO)[C@@H](O)[C@H](O)[C@@H]4O)[C@@H]3O)[C@@H](CO)O[C@H]2S1 | 13 µM | – | – | 64 µM | inactive | – | –
3 | CC1=N[C@@H]2[C@@H](O)[C@H](O)[C@@H](CO)O[C@H]2S1 | – | – | – | – | – | inactive | inactive
4 | CC1=N[C@@H]2[C@@H](O)[C@H](O[C@@H]3O[C@H](CO)[C@@H](O)[C@H](O)[C@@H]3O)[C@@H](CO)O[C@H]2S1 | 38 µM | – | – | 80 µM | inactive | – | –
